For three compounds, IC50, Activity and viability results are on record in ChEMBL document CHEMBL4184268, “Design, synthesis, and biological evaluation of inhibitors of the NADPH oxidase, Nox4” (Bioorg Med Chem, 2018).

The source made the active and inactive calls. The rule behind the calls is not given here.

Series [1] addresses T1, NADPH oxidase 4 (Homo sapiens, UniProt Q9NPH5).
T1 sequence (Q9NPH5 whole entry): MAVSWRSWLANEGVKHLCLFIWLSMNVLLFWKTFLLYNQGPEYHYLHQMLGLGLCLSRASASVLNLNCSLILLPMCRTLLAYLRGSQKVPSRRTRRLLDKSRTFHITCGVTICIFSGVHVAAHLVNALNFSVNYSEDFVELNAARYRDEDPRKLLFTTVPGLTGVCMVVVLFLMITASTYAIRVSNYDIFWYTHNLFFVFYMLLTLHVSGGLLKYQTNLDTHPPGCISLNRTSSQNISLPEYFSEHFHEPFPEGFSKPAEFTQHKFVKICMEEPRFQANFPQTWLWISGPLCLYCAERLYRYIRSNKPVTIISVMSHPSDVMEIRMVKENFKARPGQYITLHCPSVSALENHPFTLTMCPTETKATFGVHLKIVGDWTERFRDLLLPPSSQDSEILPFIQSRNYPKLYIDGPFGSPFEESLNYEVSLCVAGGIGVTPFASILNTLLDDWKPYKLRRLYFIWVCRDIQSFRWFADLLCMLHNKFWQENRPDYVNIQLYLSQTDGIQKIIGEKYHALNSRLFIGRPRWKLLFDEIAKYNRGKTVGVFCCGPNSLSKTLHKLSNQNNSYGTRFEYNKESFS
Description: Inhibition of Nox4 in HASMCs assessed as reduction in TGFbeta-induced increase in smooth muscle alpha actin level pretreated for 30 mins followed by TGFbeta stimulation after 24 hrs by Western blot analysis. The gist of the method: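 HASMs (<passage 10) at 80% confluence, serum-reduced (0.1% FBS) 24 h, pretreated 30 min with compound (1–100 μM), then TGF-β 2 ng/ml for 24 h. Lysates blotted for α-SMA normalized to β-tubulin, ECL detection. TGF-β alone set as 100%. IC50 by non-linear regression, means ± SEM from 3–4 independent experiments.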

Series [2] concerns HASMC. Description: Effect on TGFbeta-induced Nox4 mRNA expression in HASMCs at 1 to 100 uM pretreated for 30 mins followed by TGFbeta addition measured after 24 hrs by qPCR analysis. The settings on record: Homo sapiens. Format: functional, cell-based. (In general: Real-time PCR tracks product formation cycle by cycle.)
A short description of series [3]: Effect on hydrogen peroxide radical scavenging activity up to 100 uM measured after 5 mins by Amplex Red assay. Format: functional. In short, it runs like this: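 Cell-free H2O2 consumption. Exogenous H2O2 incubated 5 min with compound (1–100 μM) in reaction buffer. Amplex Red/horseradish peroxidase then added for 30 min at room temperature in the dark. Resorufin read at ex 530/em 590 nm. DMSO solvent control. Means ± SEM of 3 independent experiments, one-way ANOVA with Dunnett's test.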

Series [4] can be described thus: Cytotoxicity against HASMCs assessed as cell viability at 100 uM after 24 hrs by calcein/AM/ethidium homodimer-1 staining based fluorescence microscopic analysis relative to control. The settings on record: human, HASMC cells; read-out: Activity. The gist of the method: (§1)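 HASMs (before passage 10) grown to 80% confluence, then serum-reduced (0.1% FBS) for 24 h. Cells were pretreated with compound for 30 min, then given TGF-β (2 ng/ml) for 24 h. Stained with calcein/AM (2 μM) and ethidium homodimer-1 (4 μM) for 10 min at room temperature, read by fluorescence microscopy. Controls: untreated cells as negative, 70% ethanol for 30 min as positive.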

A short description of series [5]: Effect on hypoxanthine/xanthine oxidase-induced superoxide radical scavenging activity up to 100 uM incubated for 1 min measured for 15 mins by cytochrome C assay. Type of series: functional. In short, it runs like this:
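Superoxide from hypoxanthine (100 μM)/xanthine oxidase in PBS with catalase (200 U/mL), compound 1–100 μM, detected by cytochrome C (46 μM) reduction at 550 nm. After 1 min stabilization, read kinetically 1/min for 15 min. Linear slope gave % scavenging. SOD (575 U/mL) as positive control. Means ± SEM of 4 experiments, ANOVA/Dunnett.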

A short description of series [6]: Cytotoxicity against HASMCs assessed as cell viability at 10 uM after 24 hrs by calcein/AM/ethidium homodimer-1 staining based fluorescence microscopic analysis relative to control. As to conditions: human, HASMC cells; read-out: Activity. In short, it runs like this: as §1

`O=C1N(c2ccc(C(F)(F)F)cc2)CCCN1S(=O)(=O)c1ccc(F)cc1`: the IC50 in series [1] was determined as 3.7 µM. Moreover, the outcome in series [2], in series [3] and in series [5] was inactive. Also, the viability at 24 h, 100 µM in series [4] was 100%.

Take `COc1ccc(S(=O)(=O)N2CCCN(c3ccc(C(F)(F)F)cc3)C2=O)cc1`: the IC50 in series [1] came to 27 µM. In addition, the result in series [2], in series [3] and in series [5] was inactive. For the same compound, the viability at 24 h, 100 µM in series [4] is 92%.

For the compound `COc1ccc(S(=O)(=O)N2CCN(c3ccc(C(F)(F)F)cc3)C2=O)cc1`, the IC50 in series [1] amounted to 0.5 µM. The outcome in series [2], in series [3] and in series [5] was inactive. In series [6], the viability at 24 h, 10 µM is 97%.

As a reminder, the IC50 is the concentration at which inhibition is half-maximal.
